Active and inactive are the calls of the source. The rule behind the calls is not given here.
What was measured:
Rattus norvegicus [1] = assay: Toxicity in human SJSA1 cells xenografted rat assessed as mouse survival at 20 mg/kg, po qd; assay type: organism-based, SJSA-1; conditions: in vivo
Summary of the method: (§1)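 Tolerability was monitored in SJSA-1 tumour-bearing rats during the daily and 3qw (Monday, Wednesday, Friday) treatment schedules. Histopathology was done on all 3qw doses and on the 30 mg/kg daily group.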

[2] = biological target: E3 ubiquitin-protein ligase Mdm2 (Canis lupus familiaris, UniProt P56950); assay: Inhibition of dog MDM2 by TR-FRET assay
E3 ubiquitin-protein ligase Mdm2 (Canis lupus familiaris, UniProt P56950), sequence (P56950 whole entry): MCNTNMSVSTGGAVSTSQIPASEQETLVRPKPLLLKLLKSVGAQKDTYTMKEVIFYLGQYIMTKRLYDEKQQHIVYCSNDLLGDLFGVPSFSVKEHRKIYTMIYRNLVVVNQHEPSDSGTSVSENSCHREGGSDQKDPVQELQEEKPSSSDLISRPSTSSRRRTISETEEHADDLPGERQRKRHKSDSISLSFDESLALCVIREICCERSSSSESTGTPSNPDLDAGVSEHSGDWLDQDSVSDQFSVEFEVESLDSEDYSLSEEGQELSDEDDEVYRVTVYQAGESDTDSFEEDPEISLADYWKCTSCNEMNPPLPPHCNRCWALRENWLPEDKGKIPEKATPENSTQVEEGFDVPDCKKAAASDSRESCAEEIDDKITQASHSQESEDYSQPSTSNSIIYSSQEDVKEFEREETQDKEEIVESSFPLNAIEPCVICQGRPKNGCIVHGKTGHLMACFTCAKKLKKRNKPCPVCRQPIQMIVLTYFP

Rattus norvegicus [3] = assay: Volume of distribution at steady state in Sprague-Dawley rat at 1 mg/kg, iv; assay type: ADME, organism-based; conditions: in vivo
[4] = Inhibition of cell proliferation of human Saos2 cells deficient with p53 gene; conditions: SAOS-2
Rattus norvegicus [5] = organism: Rattus norvegicus; assay: Toxicity in rat assessed as changes in testes parameters; assay type: organism-based, Testis; conditions: in vivo
Rattus norvegicus [6] = assay: Oral bioavailability in Sprague-Dawley rat at 3 mg/kg; assay type: ADME, organism-based; conditions: in vivo
Summary of the method: (§2)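 Sprague-Dawley rats. IV dose given as a solution in NMP:PEG200 (10:90); 3 mg/kg PO given as a suspension in CMC:water:Tween (0.5:99:0.5). AUC and Cmax dose-normalized to 1 mg/kg. Mean ± SD from four rats.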

Rattus norvegicus [7] = assay: Toxicity in human SJSA1 cells xenografted dosed rat assessed as induction of histopathological changes at 30 mg/kg, po qd; assay type: organism-based, SJSA-1; conditions: in vivo
Summary of the method: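 Daily treatment of SJSA-1 tumour-bearing rats; histopathology was performed on the 30 mg/kg daily dose group to look for compound-related findings.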

[8] = Cmax in beagle dog at 0.3 mg/kg, po; assay type: ADME, organism-based, Canis lupus familiaris; parameters: dose 0.3 mg/kg, route oral; conditions: in vivo
Canis familiaris [9] = assay: AUC in beagle dog at 0.3 mg/kg, po; assay type: ADME, organism-based, Canis lupus familiaris; conditions: in vivo
Rattus norvegicus [10] = assay: In-vivo inhibition of MDM2/p53 interaction in human SJSA1 cells xenografted rat assessed as increase in PUMA mRNA level at 30 mg/kg, po measured within 72 hrs post dose by qRT-PCR method; assay type: functional, organism-based; conditions: SJSA-1
Summary of the method: (§3)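 SJSA-1 (MDM2-amplified) tumour-bearing rats were dosed at 30 mg/kg. Tumour samples were collected over time, and p21, MDM2 and PUMA mRNA were measured as p53 pharmacodynamic markers, alongside compound levels.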

[11] = biological target: T1, Induced myeloid leukemia cell differentiation protein Mcl-1 (Homo sapiens, UniProt Q07820); assay: Inhibition of Mcl1 (unknown origin) assessed as inhibition of Mcl1-Bak interaction by TR-FRET assay
T1 sequence (Q07820 whole entry): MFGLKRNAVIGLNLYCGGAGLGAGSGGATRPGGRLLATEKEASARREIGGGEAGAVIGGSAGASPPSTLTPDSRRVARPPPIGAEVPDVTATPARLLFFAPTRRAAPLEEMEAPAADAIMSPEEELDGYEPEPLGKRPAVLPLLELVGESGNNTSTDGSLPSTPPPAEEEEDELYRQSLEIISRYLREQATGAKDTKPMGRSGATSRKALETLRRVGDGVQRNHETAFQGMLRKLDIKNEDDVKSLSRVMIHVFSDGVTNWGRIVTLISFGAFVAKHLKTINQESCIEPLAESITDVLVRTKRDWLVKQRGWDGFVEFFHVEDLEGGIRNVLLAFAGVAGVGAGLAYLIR

Rattus norvegicus [12] = organism: Rattus norvegicus; assay: Toxicity in female rat assessed as changes in adrenal gland parameters; assay type: organism-based; conditions: in vivo
Rattus norvegicus [13] = assay: Toxicity in human SJSA1 cells xenografted rat assessed as mouse survival at 70 mg/kg, po dosed 3 times per week; assay type: organism-based, SJSA-1; conditions: in vivo; summary of the method: as §1
[14] = AUC (0 to 24 hrs) in human SJSA1 cells xenografted rat assessed as mouse survival at 20 mg/kg, po qd; assay type: ADME, organism-based, SJSA-1; parameters: time < 24 hr, dose 20 mg/kg, route oral; conditions: in vivo
Summary of the method: (§4)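 Rats bearing MDM2-amplified human SJSA-1 tumors, dosed orally either daily or 3qw (Monday, Wednesday, Friday). Plasma exposure reported as AUC0-24, plus AUC0-48 for the 3qw schedule.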

Rattus norvegicus [15] = assay: Toxicity in human SJSA1 cells xenografted rat assessed as change in body weight at 30 mg/kg, po qd (reference value: 1.9 to 6.8%); assay type: organism-based, SJSA-1; conditions: in vivo
[16] = Intrinsic clearance in human liver microsomes; assay type: ADME; conditions: read-out: CLH
Rattus norvegicus [17] = assay: Toxicity in human SJSA1 cells xenografted rat assessed as change in body weight at 20 mg/kg, po qd (reference value: 1.9 to 6.8%); assay type: organism-based, SJSA-1; conditions: in vivo
[18] = Octanol water partition coefficient, logP of the compound; assay type: physicochemical
Rattus norvegicus [19] = assay: Terminal half life in Sprague-Dawley rat at 1 mg/kg, iv; assay type: ADME, organism-based; conditions: in vivo; summary of the method: as §2
Rattus norvegicus [20] = assay: Toxicity in human SJSA1 cells xenografted dosed rat assessed as drug toleration dosed orally on daily basis under q24h regime; assay type: organism-based, SJSA-1; conditions: in vivo, po
Summary of the method: (§5)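 Rats bearing MDM2-amplified SJSA-1 human tumours, treated daily. Tolerability was monitored during treatment. Histopathology for compound-related findings was performed at the 30 mg/kg daily dose.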

SJSA-1 = assay: Antitumor activity against human SJSA1 cells xenografted in rat assessed as reduction tumor growth dosed orally three times per week; assay type: functional, organism-based
Summary of the method: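 SJSA-1 tumour-bearing rats were treated either daily or 3qw (Monday, Wednesday and Friday) across a range of doses, and tumour growth was followed over the treatment course. Plasma AUC0-24 was also determined, along with AUC0-48 for the 3qw schedule.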

Rattus norvegicus [21] = assay: Toxicity in human SJSA1 cells xenografted dosed rat assessed as induction of histopathological changes dosed orally on daily basis under q24h regime; assay type: organism-based, SJSA-1; conditions: in vivo, po; summary of the method: as §5
Rattus norvegicus [22] = assay: Toxicity in human SJSA1 cells xenografted rat assessed as change in body weight at 70 mg/kg, po dosed three times per week (reference value: 1.9 to 6.8%); assay type: organism-based, SJSA-1; conditions: in vivo
[23] = Inhibition of cell proliferation of human SJSA1 cells expressing p53; conditions: SJSA-1
[24] = Inhibition of Ras (unknown origin) assessed as inhibition of Ras-Raf interaction by TR-FRET assay; parameters: species or system Homo sapiens
[25] = biological target: T1, Induced myeloid leukemia cell differentiation protein Mcl-1; assay: Inhibition of Mcl1 (unknown origin) assessed as inhibition of Mcl1-Noxa interaction by TR-FRET assay
[26] = Protein binding in OF1 mouse plasma by equilibrium dialysis method; assay type: ADME, cell-free; conditions: read-out: PPB
[27] = AUC (0 to 24 hrs) in human SJSA1 cells xenografted rat assessed as mouse survival at 5 mg/kg, po qd; assay type: ADME, organism-based, SJSA-1; parameters: time < 24 hr, dose 5 mg/kg, route oral; conditions: in vivo; summary of the method: as §4
Canis familiaris [28] = assay: Oral bioavailability in beagle dog at 0.3 mg/kg; assay type: ADME, organism-based, Canis lupus familiaris; conditions: in vivo
HCT-116 = assay: Inhibition of cell proliferation of human HCT116 cells expressing p53
Rattus norvegicus [29] = assay: Toxicity in human SJSA1 cells xenografted rat assessed as mouse survival at 5 mg/kg, po qd; assay type: organism-based, SJSA-1; conditions: in vivo; summary of the method: as §1
Rattus norvegicus [30] = assay: Toxicity in human SJSA1 cells xenografted rat assessed as mouse survival at 10 mg/kg, po qd; assay type: organism-based, SJSA-1; conditions: in vivo; summary of the method: as §1
[31] = biological target: E3 ubiquitin-protein ligase Mdm2 (Mus musculus, UniProt P23804); assay: Inhibition of mouse MDM2 by TR-FRET assay
E3 ubiquitin-protein ligase Mdm2 (Mus musculus, UniProt P23804), sequence (P23804 whole entry): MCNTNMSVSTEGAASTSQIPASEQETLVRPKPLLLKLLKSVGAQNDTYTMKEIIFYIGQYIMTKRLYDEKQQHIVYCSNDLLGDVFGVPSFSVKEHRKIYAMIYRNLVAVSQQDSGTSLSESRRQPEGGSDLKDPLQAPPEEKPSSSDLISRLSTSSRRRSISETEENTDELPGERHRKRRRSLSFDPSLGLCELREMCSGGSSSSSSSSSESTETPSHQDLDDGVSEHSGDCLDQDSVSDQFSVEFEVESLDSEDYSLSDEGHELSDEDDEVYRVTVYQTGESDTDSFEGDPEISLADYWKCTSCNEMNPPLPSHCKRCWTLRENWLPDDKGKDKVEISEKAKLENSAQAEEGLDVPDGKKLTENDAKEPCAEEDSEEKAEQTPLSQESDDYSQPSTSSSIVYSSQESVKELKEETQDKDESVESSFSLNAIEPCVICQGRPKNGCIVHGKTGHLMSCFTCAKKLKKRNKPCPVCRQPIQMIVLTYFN

Rattus norvegicus [32] = assay: In-vivo inhibition of MDM2/p53 interaction in human SJSA1 cells xenografted rat assessed as increase in MDM2 mRNA level at 30 mg/kg, po measured within 72 hrs post dose by qRT-PCR method; assay type: functional, organism-based; conditions: SJSA-1; summary of the method: as §3
Rattus norvegicus [33] = organism: Rattus norvegicus; assay: Toxicity in rat assessed as induction of structural changes in testes tubular epithelium; assay type: organism-based, Testis; conditions: in vivo
[34] = Inhibition of rat MDM2 by TR-FRET assay
Mus musculus = assay: Oral bioavailability in OF1 mouse at 3 mg/kg; assay type: ADME, organism-based; conditions: in vivo
Rattus norvegicus [35] = assay: Toxicity in human SJSA1 cells xenografted rat assessed as change in body weight at 30 mg/kg, po dosed three times per week (reference value: 1.9 to 6.8%); assay type: organism-based, SJSA-1; conditions: in vivo
Cynomolgus monkey = assay: AUC in cynomolgus monkey at 0.3 mg/kg, po; assay type: ADME, organism-based, Macaca fascicularis; conditions: in vivo
[36] = AUC (0 to 24 hrs) in human SJSA1 cells xenografted rat assessed as mouse survival at 10 mg/kg, po qd; assay type: ADME, organism-based, SJSA-1; parameters: time < 24 hr, dose 10 mg/kg, route oral; conditions: in vivo; summary of the method: as §4
Rattus norvegicus [37] = assay: AUC in Sprague-Dawley rat at 3 mg/kg, po; assay type: ADME, organism-based; conditions: in vivo; summary of the method: as §2
[38] = Protein binding in beagle dog plasma by equilibrium dialysis method; assay type: ADME, cell-free, Canis lupus familiaris; conditions: read-out: PPB
Rattus norvegicus [39] = assay: Toxicity in human SJSA1 cells xenografted rat assessed as change in body weight at 5 mg/kg, po qd (reference value: 1.9 to 6.8%); assay type: organism-based, SJSA-1; conditions: in vivo

## COc1cc2c(cc1OC(C)C)[C@H](c1ccc(Cl)cc1)N(c1ccc(N(C)C[C@H]3CC[C@H](N4CCN(C)C(=O)C4)CC3)cc1)C(=O)C2 [CGM-097]
Rattus norvegicus [1]
  Activity: Non-toxic
[2]
  Ki: 20.5 nM
Rattus norvegicus [3]
  Vdss: 6.4 L/kg
[4]
  IC50: 20500 nM
Rattus norvegicus [5]
  Activity: Toxic
Rattus norvegicus [6]
  F: 81%
Rattus norvegicus [7]
  Activity: Non-toxic
[8]
  Cmax: 251 nM
Canis familiaris [9]
  AUC: 5.993 µM·h
Rattus norvegicus [10]
  inhibition: Active
[11]
  IC50: > 50000 nM
Rattus norvegicus [12]
  Activity: Toxic
Rattus norvegicus [13]
  Activity: Non-toxic
[14]
  AUC at 24 h: 163 µM·h
Rattus norvegicus [15]
  Activity: 4.5%
[16]
  microsomal CLint: 52.3 µL/min/mg
Rattus norvegicus [17]
  Activity: 3.4%
[18]
  logP: 5.8
Rattus norvegicus [19]
  beta t1/2: 12.1 h
Rattus norvegicus [20]
  Activity: Non-toxic
SJSA-1
  growth inhibition (GI): Dose-dependent effect
Rattus norvegicus [21]
  Activity: Non-toxic
Rattus norvegicus [22]
  Activity: 7%
[23]
  IC50: 353 nM
[24]
  IC50: 4500 nM
[25]
  IC50: > 50000 nM
[26]
  fraction unbound: < 0.01
[27]
  AUC at 24 h: 34 µM·h
Canis familiaris [28]
  F: 74%
HCT-116
  IC50: 454 nM
Rattus norvegicus [29]
  Activity: Non-toxic
Rattus norvegicus [30]
  Activity: Non-toxic
[31]
  Ki: 65.9 nM
Rattus norvegicus [32]
  inhibition: Active
Rattus norvegicus [33]
  Activity: Toxic
[34]
  Ki: 47.4 nM
Mus musculus
  F: 71%
Rattus norvegicus [35]
  Activity: 4.5%
Cynomolgus monkey
  AUC: 3.73 µM·h
[36]
  AUC at 24 h: 61 µM·h
Rattus norvegicus [37]
  AUC: 2.779 µM·h
[38]
  fraction unbound: < 0.01
Rattus norvegicus [39]
  Activity: 2.8%

— ChEMBL document CHEMBL3600357 (J Med Chem, 2015)
